According to ChEMBL document CHEMBL1154824, “Synthesis and biological activity of derivatives of the marine quinone avarone” (Eur J Med Chem, 2010):
In brackets after ≈: the same amount, converted by molar mass. Activity calls are given as the source filed them. No cut-off for these calls is given here.

Legend:
[1] = tested on: K562; assay: Cytotoxicity against human K562 cells by MTT assay; type: functional, cell-based
[2] = tested on: LOX IMVI; assay: Cytotoxicity against human LOXIMVI cells after 48 hrs by sulforhodamine B assay; type: functional
How it was run: (§1)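 Tested at NIH-NCI against the 60 human tumor cell line panel. Each line was exposed to at least five concentrations for 48 h. Growth and survival were read by the sulforhodamine test.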

[3] = Cytotoxicity against human prostate cancer cells after 48 hrs by sulforhodamine B assay; type: functional; conditions: Cancer cell lines; how it was run: as §1
[4] = tested on: Staphylococcus aureus; assay: Antibacterial activity against Staphylococcus aureus ATCC 25923 by serial dilution method; type: functional
[5] = Cytotoxicity against human Fem-X cells assessed as decrease in total cellular protein by kenacid blue R binding method; type: functional, cell-based
[6] = tested on: CCRF-CEM; assay: Cytotoxicity against human CCRF-CEM cells after 48 hrs by sulforhodamine B assay; type: functional; how it was run: as §1
[7] = tested on: HOP-92; assay: Cytotoxicity against human HOP92 cells after 48 hrs by sulforhodamine B assay; type: functional; conditions: HOP-92, 48 h; how it was run: as §1
[8] = tested on: IGROV-1; assay: Cytotoxicity against human IGROV1 cells after 48 hrs by sulforhodamine B assay; type: functional; conditions: IGROV-1, 48 h; how it was run: as §1
[9] = tested on: MCF7; assay: Cytotoxicity against human MCF7 cells after 48 hrs by sulforhodamine B assay; type: functional; conditions: MCF7, 48 h; how it was run: as §1
[10] = tested on: MDA-MB-435; assay: Cytotoxicity against human MDA-MB-435 cells after 48 hrs by sulforhodamine B assay; type: functional; conditions: MDA-MB-435, 48 h; how it was run: as §1
[11] = tested on: MOLT-4; assay: Cytotoxicity against human MOLT4 cells after 48 hrs by sulforhodamine B assay; type: functional; conditions: MOLT-4, 48 h; how it was run: as §1
[12] = tested on: SK-MEL-2; assay: Cytotoxicity against human SK-MEL-2 cells after 48 hrs by sulforhodamine B assay; type: functional; conditions: SK-MEL-2, 48 h; how it was run: as §1
[13] = tested on: Escherichia coli; assay: Antibacterial activity against Escherichia coli ATCC 35218 by serial dilution method; type: functional
[14] = tested on: RXF 393; assay: Cytotoxicity against human RXF393 cells after 48 hrs by sulforhodamine B assay; type: functional; conditions: RXF 393, 48 h; how it was run: as §1
[15] = tested on: RPMI-8226; assay: Cytotoxicity against human RPMI8226 cells after 48 hrs by sulforhodamine B assay; type: functional; conditions: RPMI-8226, 48 h; how it was run: as §1
[16] = tested on: T47D; assay: Cytotoxicity against human T47D cells after 48 hrs by sulforhodamine B assay; type: functional; how it was run: as §1
[17] = Cytotoxicity against human CNS cancer cells after 48 hrs by sulforhodamine B assay; type: functional; conditions: Cancer cell lines; how it was run: as §1
[18] = tested on: HeLa; assay: Cytotoxicity against human HeLa cells assessed as decrease in total cellular protein by kenacid blue R binding method; type: functional, cell-based
[19] = Cytotoxicity against human colon cancer cells after 48 hrs by sulforhodamine B assay; type: functional; conditions: Cancer cell lines; how it was run: as §1
[20] = tested on: K562; assay: Cytotoxicity against human K562 cells after 48 hrs by sulforhodamine B assay; type: functional; conditions: K562, 48 h; how it was run: as §1
[21] = tested on: Artemia salina; assay: Toxicity against freshly hatched nauplii of brine shrimp after 24 hrs; type: organism-based; conditions: in vivo
[22] = tested on: NCI-H23; assay: Cytotoxicity against human NCI-H23 cells after 48 hrs by sulforhodamine B assay; type: functional; conditions: NCI-H23, 48 h; how it was run: as §1
[23] = tested on: PBMC; assay: Cytotoxicity against human phytohemagglutininin-stimulated PBMC cells assessed as growth inhibition by MTT assay; type: cell-based
[24] = tested on: PBMC; assay: Cytotoxicity against human PBMC cells by MTT assay; type: cell-based
[25] = tested on: Human immunodeficiency virus; assay: Antiviral activity against HIV infected in human T4 lymphocytes assessed as protection from HIV-induced cytopathogenicity at 2 uM; type: functional
[26] = Cytotoxicity against human T4 lymphocytes

| Structure (SMILES) | IC50 [1] [µM] | MIC [4] | IC50 [5] [µM] | MIC [13] | IC50 [18] [µM] | LC50 [21] | IC50 [23] [µM] | IC50 [24] [µM] | other results |
| --- | --- | --- | --- | --- | --- | --- | --- | --- | --- |
| CC1=CCC[C@H]2[C@](C)(CC3=CC(=O)C4=C(SCCS4)C3=O)[C@@H](C)CC[C@]12C | 91 | inactive | 75 | 100 µg/mL (≈ 248 µM) | > 100 | 2045 ppm |  |  | GI50 [2]: 11.2 µM; GI50 [3]: > 10 µM; GI50 [6]: 11 µM; GI50 [7]: 31.6 µM; GI50 [8]: 32.4 µM; GI50 [9]: 20.4 µM; GI50 [10]: 8.13 µM; GI50 [11]: 21.4 µM; GI50 [12]: 1.7 µM; GI50 [14]: 18.6 µM; GI50 [15]: 14.1 µM; GI50 [16]: > 100 µM; GI50 [17]: > 10 µM; GI50 [19]: > 10 µM; GI50 [20]: 20 µM; GI50 [22]: 13.2 µM |
| CNC1=CC(=O)C(C[C@]2(C)[C@@H](C)CC[C@]3(C)C(C)=CCC[C@@H]23)=CC1=O | 9.3 | inactive | 2.4 | inactive | 12.6 | 0.34 ppm | > 100 | > 100 |  |
| CC1=CCC[C@H]2[C@](C)(CC3=CC(=O)C(SCC(C)C)=CC3=O)[C@@H](C)CC[C@]12C | 39 | 50 µg/mL (≈ 125 µM) | 89.5 | 25 µg/mL (≈ 62.4 µM) | 98 | 0.17 ppm |  |  | GI50 [2]: 4.07 µM; GI50 [3]: > 10 µM; GI50 [6]: 1.35 µM; GI50 [7]: 4.79 µM; Activity [25]: 28.5%; GI50 [8]: 10 µM; GI50 [9]: 7.24 µM; GI50 [10]: 15.5 µM; Activity [26]: Toxic; GI50 [11]: 2.29 µM; GI50 [12]: 20.9 µM; GI50 [14]: 6.76 µM; GI50 [15]: 3.8 µM; GI50 [16]: 2.63 µM; GI50 [17]: > 10 µM; GI50 [19]: > 10 µM; GI50 [20]: 4.47 µM; GI50 [22]: 5.5 µM |
| CCCSC1=CC(=O)C(C[C@]2(C)[C@@H](C)CC[C@]3(C)C(C)=CCC[C@@H]23)=CC1=O | 45.5 | 50 µg/mL (≈ 129 µM) | 89.5 | inactive | 97 | 0.2 ppm |  |  |  |
| CC1=CCC[C@H]2[C@](C)(CC3=CC(=O)C=C(Sc4ccccc4)C3=O)[C@@H](C)CC[C@]12C | 17.4 | 12.5 µg/mL (≈ 29.7 µM) | 41.5 | inactive | 54.8 | 32.33 ppm |  |  |  |
| CC1=CCC[C@H]2[C@](C)(CC3=CC(=O)C(SC(C)C)=CC3=O)[C@@H](C)CC[C@]12C | 47.5 | inactive | 86 | inactive | 67 | 0.44 ppm |  |  |  |
| CC1=CCC[C@H]2[C@](C)(CC3=CC(=O)C(Sc4ccccc4)=CC3=O)[C@@H](C)CC[C@]12C | 15.2 | 12.5 µg/mL (≈ 29.7 µM) | 42.5 | inactive | 45 | 30.21 ppm | 11.2 | 9.9 | GI50 [2]: 13.5 µM; GI50 [3]: > 10 µM; GI50 [6]: 3.89 µM; GI50 [7]: 17 µM; Activity [25]: 12.5%; GI50 [8]: 16.2 µM; GI50 [9]: 22.4 µM; GI50 [10]: 17 µM; Activity [26]: Toxic; GI50 [11]: 2.57 µM; GI50 [12]: 20 µM; GI50 [14]: 16.2 µM; GI50 [15]: 20.4 µM; GI50 [16]: 20.4 µM; GI50 [17]: > 10 µM; GI50 [19]: > 10 µM; GI50 [20]: 19.5 µM; GI50 [22]: 14.8 µM |
| CC1CCC[C@H]2[C@](C)(CC3=CC(=O)C(Cl)=CC3=O)[C@@H](C)CC[C@]12C (stereo not given in full) | 11.2 | 50 µg/mL (≈ 143 µM) | 32.2 | 25 µg/mL (≈ 71.7 µM) | 34.1 | 0.65 ppm |  |  |  |
| COC1=CC(=O)C=C(C[C@]2(C)[C@@H](C)CC[C@]3(C)C(C)=CCC[C@@H]23)C1=O | 2.1 | 25 µg/mL (≈ 73 µM) | 9.8 | 50 µg/mL (≈ 146 µM) | 13.3 | 0.02 ppm | 5.5 | 5.9 |  |
| CC1=CCC[C@H]2[C@](C)(Cc3cc(O)ccc3O)[C@@H](C)CC[C@]12C [AVAROL] | 7.3 | 12.5 µg/mL (≈ 39.7 µM) | 21.7 | inactive | 19.7 | 0.18 ppm | 3.2 | 3 |  |
| CCCCCCCCSC1=CC(=O)C(C[C@]2(C)[C@@H](C)CC[C@]3(C)C(C)=CCC[C@@H]23)=CC1=O | > 100 | inactive | > 100 | 25 µg/mL (≈ 54.7 µM) | > 100 | Not Active |  |  |  |
| C[C@H]1c2cccc(O)c2C(=O)C2=C(O)[C@]3(O)C(=O)C(C(N)=O)=C(O)[C@@H](N(C)C)[C@@H]3[C@@H](O)[C@@H]21.O [DOXYCYCLINE] |  | 4 µg/mL |  | 2 µg/mL |  |  |  |  |  |
| CCCCSC1=CC(=O)C(C[C@]2(C)[C@@H](C)CC[C@]3(C)C(C)=CCC[C@@H]23)=CC1=O | 12.5 | 25 µg/mL (≈ 62.4 µM) | 24.4 | inactive | 25.1 | 0.92 ppm |  |  |  |
| CC1=CCC[C@H]2[C@](C)(CC3=CC(=O)C(SC(C)(C)C)=CC3=O)[C@@H](C)CC[C@]12C | 25.7 | 50 µg/mL (≈ 125 µM) | 38 | inactive | 37 | 0.89 ppm | 20.8 | 21.7 |  |
| CC1=CCC[C@H]2[C@](C)(CC3=CC(=O)C=CC3=O)[C@@H](C)CC[C@]12C [AVARONE] | 4.9 | 6.25 µg/mL (≈ 20 µM) | 23.9 | 25 µg/mL (≈ 80 µM) | 26.8 | 0.14 ppm | 4.5 | 4.8 |  |
